Results reported in ChEMBL document CHEMBL2321718, “Antioxidant activities of thiosemicarbazones from substituted benzaldehydes and N-(tetra-O-acetyl-β-D-galactopyranosyl)thiosemicarbazide” (Eur J Med Chem, 2013).
Each block holds one compound with its values, some of them ahead of it.

How the values were obtained:
Format in all cases: functional
[1] = system: Radical scavenging activity; experiment: Antioxidant activity assessed as DPPH radical scavenging activity at 300 uM after 30 mins by spectrophotometry
Method in brief: (§1)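 Wistar-independent cell-free assay: 5 µl sample in 96% ethanol (solutions 0.5, 1.0, 2.0, 4.0, 8.0, 12.0 mM before mixing) added to 195 µl DPPH in 96% ethanol (solution labelled […]). Incubated 30 min at 25 °C, then A518 read. %AA = (A_DPPH − A_sample)/(A_DPPH − A_ethanol)×100. Triplicates averaged. IC50 from linear regression of mean %AA against concentration. Resveratrol positive control.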

Rattus norvegicus [2] = experiment: (§2) Antioxidant activity against CCl4-induced oxidative hepatic injury Wistar albino rat model assessed as effect on liver cytosolic GSH-Px activity per mg protein at 100 mg/kg, ip for 7 consecutive days prior to CCL4 challenge measured 24 hrs post CCl4 challenge (reference value: 0.27 +/-0.01 U/mg protein); settings: route intraperitoneal
Rattus norvegicus [3] = experiment: as §2, with “SOD” for “GSH-Px”, “5.42 +/-0.29” for “0.27 +/-0.01”; settings: route intraperitoneal
Method in brief: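 Wistar albino rats (100–150 g), 7 per group, dosed i.p. at 100 mg/kg/day for 7 days. Then CCl4 in olive oil (1:1) i.p. at 0.6 mL/kg. Liver taken 24 h later, homogenized in 1.15% KCl-10 mM phosphate/EDTA pH 7.4, cytosol obtained by sequential centrifugation. SOD read as the rate of cytochrome C reduction at 550 nm over 5 min (xanthine/xanthine oxidase, KCN, deoxycholate). Units/mg Lowry protein.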

Rattus norvegicus [4] = experiment: as §2, with “catalase” for “GSH-Px”, “218.25 +/-11.43” for “0.27 +/-0.01”; settings: route intraperitoneal
[5] = system: Radical scavenging activity; experiment: Antioxidant activity assessed as DPPH radical scavenging activity at 25 uM after 30 mins by spectrophotometry; method in brief: as §1
[6] = system: Radical scavenging activity; experiment: Antioxidant activity assessed as DPPH radical scavenging activity at 100 uM after 30 mins by spectrophotometry; method in brief: as §1
[7] = system: Radical scavenging activity; experiment: Antioxidant activity assessed as DPPH radical scavenging activity at 50 uM after 30 mins by spectrophotometry; method in brief: as §1
[8] = system: Radical scavenging activity; experiment: Antioxidant activity assessed as DPPH radical scavenging activity after 30 mins by spectrophotometry; method in brief: as §1
[9] = system: Radical scavenging activity; experiment: Antioxidant activity assessed as DPPH radical scavenging activity at 200 uM after 30 mins by spectrophotometry; method in brief: as §1
[10] = system: Radical scavenging activity; experiment: Antioxidant activity assessed as DPPH radical scavenging activity at 12.5 uM after 30 mins by spectrophotometry; method in brief: as §1

Structure (SMILES): CC(=O)OC[C@H]1O[C@@H](NC(=S)N/N=C/c2ccc(O)cc2)[C@H](OC(C)=O)[C@@H](OC(C)=O)[C@H]1OC(C)=O
- Activity [1]: 75.1%
- Activity (Rattus norvegicus [2]): 0.51 U/mg
- Activity (Rattus norvegicus [3]): 8.24 U/mg
- Activity (Rattus norvegicus [4]): 332 U/mg
- Activity [5]: 22.6%
- Activity [6]: 49.2%
- Activity [7]: 33.3%
- IC50 [8]: 108 µM
- Activity [9]: 68.7%
- Activity [10]: 11.4%

Structure (SMILES): COc1cccc(/C=N/NC(=S)N[C@@H]2O[C@H](COC(C)=O)[C@H](OC(C)=O)[C@H](OC(C)=O)[C@H]2OC(C)=O)c1
- Activity [1]: 55.1%
- Activity (Rattus norvegicus [2]): 0.71 U/mg
- Activity (Rattus norvegicus [3]): 8.89 U/mg
- Activity (Rattus norvegicus [4]): 362 U/mg
- Activity [5]: 11.5%
- Activity [6]: 27.2%
- Activity [7]: 15.6%
- IC50 [8]: 276 µM
- Activity [9]: 34%
- Activity [10]: 7.34%

Structure (SMILES): CC(=O)OC[C@H]1O[C@@H](NC(=S)N/N=C/c2cccc([N+](=O)[O-])c2)[C@H](OC(C)=O)[C@@H](OC(C)=O)[C@H]1OC(C)=O
- Activity [1]: 51.2%
- Activity (Rattus norvegicus [2]): 0.73 U/mg
- Activity (Rattus norvegicus [3]): 9.01 U/mg
- Activity (Rattus norvegicus [4]): 361 U/mg
- Activity [5]: 13.7%
- Activity [6]: 26.3%
- Activity [7]: 19.6%
- IC50 [8]: 283 µM
- Activity [9]: 38.3%
- Activity [10]: 7.05%

Structure (SMILES): CC(=O)OC[C@H]1O[C@@H](NC(=S)N/N=C/c2ccc(F)cc2)[C@H](OC(C)=O)[C@@H](OC(C)=O)[C@H]1OC(C)=O
- Activity [1]: 67.2%
- Activity (Rattus norvegicus [2]): 0.69 U/mg
- Activity (Rattus norvegicus [3]): 8.6 U/mg
- Activity (Rattus norvegicus [4]): 351 U/mg
- Activity [5]: 13.3%
- Activity [6]: 34.3%
- Activity [7]: 17.1%
- IC50 [8]: 197 µM
- Activity [9]: 55.6%
- Activity [10]: 8.51%

Structure (SMILES): CC(=O)OC[C@H]1O[C@@H](NC(=S)N/N=C/c2ccc(N(C)C)cc2)[C@H](OC(C)=O)[C@@H](OC(C)=O)[C@H]1OC(C)=O
- Activity [1]: 78.5%
- Activity (Rattus norvegicus [2]): 0.71 U/mg
- Activity (Rattus norvegicus [3]): 5.81 U/mg
- Activity (Rattus norvegicus [4]): 295 U/mg
- Activity [5]: 30.9%
- Activity [6]: 68.2%
- Activity [7]: 48.9%
- IC50 [8]: 56 µM
- Activity [9]: 74.5%
- Activity [10]: 14.3%

Structure (SMILES): COc1ccc(/C=N/NC(=S)N[C@@H]2O[C@H](COC(C)=O)[C@H](OC(C)=O)[C@H](OC(C)=O)[C@H]2OC(C)=O)cc1O
- Activity [1]: 69.6%
- Activity (Rattus norvegicus [2]): 0.59 U/mg
- Activity (Rattus norvegicus [3]): 8.76 U/mg
- Activity (Rattus norvegicus [4]): 352 U/mg
- Activity [5]: 17.4%
- Activity [6]: 40.1%
- Activity [7]: 28.2%
- IC50 [8]: 182 µM
- Activity [9]: 56.8%
- Activity [10]: 8.16%

Now from value to compound, other results behind:

- IC50 [8]: 94 µM
Structure (SMILES): Oc1ccc(/C=C/c2cc(O)cc(O)c2)cc1 [RESVERATROL]
- Activity [1]: 75.6%
- Activity (Rattus norvegicus [2]): 0.35 U/mg
- Activity (Rattus norvegicus [3]): 7.49 U/mg
- Activity (Rattus norvegicus [4]): 285 U/mg
- Activity [5]: 22.6%
- Activity [6]: 54%
- Activity [7]: 33.8%
- Activity [9]: 70.4%
- Activity [10]: 9.13%

- IC50 [8]: 210 µM
Structure (SMILES): CC(=O)OC[C@H]1O[C@@H](NC(=S)N/N=C/c2ccc([N+](=O)[O-])cc2)[C@H](OC(C)=O)[C@@H](OC(C)=O)[C@H]1OC(C)=O
- Activity [1]: 64.5%
- Activity (Rattus norvegicus [2]): 0.71 U/mg
- Activity (Rattus norvegicus [3]): 8.79 U/mg
- Activity (Rattus norvegicus [4]): 352 U/mg
- Activity [5]: 11.3%
- Activity [6]: 29.1%
- Activity [7]: 18.5%
- Activity [9]: 53.3%
- Activity [10]: 6.11%

- IC50 [8]: 206 µM
Structure (SMILES): CC(=O)OC[C@H]1O[C@@H](NC(=S)N/N=C/c2ccc(C)cc2)[C@H](OC(C)=O)[C@@H](OC(C)=O)[C@H]1OC(C)=O
- Activity [1]: 65%
- Activity (Rattus norvegicus [2]): 0.72 U/mg
- Activity (Rattus norvegicus [3]): 8.82 U/mg
- Activity (Rattus norvegicus [4]): 354 U/mg
- Activity [5]: 12.8%
- Activity [6]: 32.8%
- Activity [7]: 18.1%
- Activity [9]: 53.3%
- Activity [10]: 7.21%

- IC50 [8]: > 300 µM
Structure (SMILES): CC(=O)OC[C@H]1O[C@@H](NC(=S)N/N=C/c2ccc(Br)cc2)[C@H](OC(C)=O)[C@@H](OC(C)=O)[C@H]1OC(C)=O
- Activity [1]: 44.3%
- Activity (Rattus norvegicus [2]): 0.98 U/mg
- Activity (Rattus norvegicus [3]): 9.95 U/mg
- Activity (Rattus norvegicus [4]): 389 U/mg
- Activity [5]: 9.04%
- Activity [6]: 23.5%
- Activity [7]: 17.5%
- Activity [9]: 35.4%
- Activity [10]: 5.38%

- IC50 [8]: 270 µM
Structure (SMILES): CC(=O)OC[C@H]1O[C@@H](NC(=S)N/N=C/c2ccc(Cl)cc2)[C@H](OC(C)=O)[C@@H](OC(C)=O)[C@H]1OC(C)=O
- Activity [1]: 55.4%
- Activity (Rattus norvegicus [2]): 0.7 U/mg
- Activity (Rattus norvegicus [3]): 8.91 U/mg
- Activity (Rattus norvegicus [4]): 358 U/mg
- Activity [5]: 10.1%
- Activity [6]: 19.8%
- Activity [7]: 17.6%
- Activity [9]: 38.4%
- Activity [10]: 7.15%

- IC50 [8]: > 300 µM
Structure (SMILES): CC(=O)OC[C@H]1O[C@@H](NC(=S)N/N=C/c2ccc(C(C)C)cc2)[C@H](OC(C)=O)[C@@H](OC(C)=O)[C@H]1OC(C)=O
- Activity [1]: 24.5%
- Activity (Rattus norvegicus [2]): 1.01 U/mg
- Activity (Rattus norvegicus [3]): 9.92 U/mg
- Activity (Rattus norvegicus [4]): 391 U/mg
- Activity [5]: 5.32%
- Activity [6]: 15.1%
- Activity [7]: 9.65%
- Activity [9]: 18.1%
- Activity [10]: 2.17%

- IC50 [8]: 75 µM
Structure (SMILES): COc1cc(/C=N/NC(=S)N[C@@H]2O[C@H](COC(C)=O)[C@H](OC(C)=O)[C@H](OC(C)=O)[C@H]2OC(C)=O)ccc1O
- Activity [1]: 74%
- Activity (Rattus norvegicus [2]): 0.37 U/mg
- Activity (Rattus norvegicus [3]): 6.57 U/mg
- Activity (Rattus norvegicus [4]): 290 U/mg
- Activity [5]: 27.1%
- Activity [6]: 60.3%
- Activity [7]: 45.6%
- Activity [9]: 71.2%
- Activity [10]: 9.45%

- IC50 [8]: 71 µM
Structure (SMILES): CCOc1cc(/C=N/NC(=S)N[C@@H]2O[C@H](COC(C)=O)[C@H](OC(C)=O)[C@H](OC(C)=O)[C@H]2OC(C)=O)ccc1O
- Activity [1]: 69.2%
- Activity (Rattus norvegicus [2]): 0.69 U/mg
- Activity (Rattus norvegicus [3]): 6.45 U/mg
- Activity (Rattus norvegicus [4]): 284 U/mg
- Activity [5]: 30.2%
- Activity [6]: 59.4%
- Activity [7]: 45.4%
- Activity [9]: 68.3%
- Activity [10]: 14.2%
